In assay [1] the test system is Mus musculus. The assay can be described thus: Antiinflammatory activity in C57BL/6J mouse model of LPS-induced acute lung injury assessed as reduction in IL-6 production in BALF at 20 mg/kg, po administered 30 mins prior to LPS treatment and measured after 6 hrs. It counts as functional, organism-based. As to conditions: time 6.5 hrs. An outline of the steps: (§1)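 Mice dosed orally 30 min before intratracheal LPS at 5 mg/kg; sham mice received a similar volume of saline. Animals sacrificed 6 h after LPS, and blood and BALF collected. TNF-α and IL-6 measured in serum and in BALF. Mean ± SEM, n = 8, compared with the LPS-only group.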

In assay [2] the test system is J774.A1. The experiment in a line: Antiinflammatory activity in mouse J774.A1 cells assessed as decrease in LPS-induced IL-6 secretion at 20 uM preincubated for 30 mins followed by LPS stimulation and measured after 24 hrs by ELISA. It counts as functional. Details: scale not given: the % may be the effect or the level left. The conditions noted are these: time 24.5 hrs. An outline of the steps:
(§2)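 J774A.1 macrophages pretreated 30 min with 20 μM compound, DMSO as negative control. Cells then stimulated with LPS at 0.5 μg/mL for 24 h. IL-6 and TNF-α in the culture medium measured by ELISA.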
For orientation: An ELISA detects its analyte on a solid surface through an enzyme-linked reagent.

For assay [3], the system named is Mus musculus. The assay can be described thus: Antiinflammatory activity in C57BL/6J mouse model of LPS-induced acute lung injury assessed as reduction in tissue destruction at 20 mg/kg, po administered 30 mins prior to LPS treatment and measured after 6 hrs by H and E staining based assay. It counts as functional, organism-based. As to conditions: time 6.5 hrs. The gist of the method: (§3)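 Oral pretreatment 30 min before intratracheal LPS at 5 mg/kg, with a saline sham group. Lungs harvested 6 h later. H&E-stained sections scored for alveolar septal thickness, pulmonary congestion, inflammatory infiltration and tissue destruction.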

In assay [4] the test system is Mus musculus. The assay can be described thus: Antiinflammatory activity in C57BL/6J mouse model of LPS-induced acute lung injury assessed as reduction in p-p65 level at 20 mg/kg, po administered 30 mins prior to LPS treatment and measured after 6 hrs by immunohistochemical analysis. The assay is classed as functional, organism-based. As to conditions: time 6.5 hrs. An outline of the steps: (§4)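 Oral pretreatment 30 min before intratracheal LPS at 5 mg/kg, with a saline sham group. Lungs taken at 6 h. Sections immunostained for F4/80 (macrophage marker) or for p-p65, counterstained with hematoxylin. Percentage of positive cells assessed.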

Assay [5] has as its system J774.A1. The experiment in a line: Antiinflammatory activity in mouse J774.A1 cells assessed as decrease in LPS-induced TNF-alpha secretion at 20 uM preincubated for 30 mins followed by LPS stimulation and measured after 24 hrs by ELISA. The arrangement: scale not given: the % may be the effect or the level left. The assay is classed as functional. The conditions noted are these: time 24.5 hrs. An outline of the steps: as §2

In assay [6] the test system is Mus musculus. The assay can be described thus: Antiinflammatory activity in C57BL/6J mouse model of LPS-induced acute lung injury assessed as reduction in IL-6 production in serum at 20 mg/kg, po administered 30 mins prior to LPS treatment and measured after 6 hrs. The conditions noted are these: time 6.5 hrs. The assay is classed as functional, organism-based. An outline of the steps: as §1

The test system of assay [7] is Mus musculus. The experiment in a line: Antiinflammatory activity in C57BL/6J mouse model of LPS-induced acute lung injury assessed as reduction in TNF-alpha production in BALF at 20 mg/kg, po administered 30 mins prior to LPS treatment and measured after 6 hrs. It counts as functional, organism-based. As to conditions: time 6.5 hrs. An outline of the steps: as §1

Assay [8] has as its system Mus musculus. The assay can be described thus: Antiinflammatory activity in C57BL/6J mouse model of LPS-induced acute lung injury assessed as reduction in inflammatory infiltration at 20 mg/kg, po administered 30 mins prior to LPS treatment and measured after 6 hrs by H and E staining based assay. It counts as functional, organism-based. The conditions noted are these: time 6.5 hrs. The gist of the method:
as §3

Assay [9] deals with Mus musculus. The experiment in a line: Antiinflammatory activity in C57BL/6J mouse model of LPS-induced acute lung injury assessed as reduction in alveolar septa thickness at 20 mg/kg, po administered 30 mins prior to LPS treatment and measured after 6 hrs by H and E staining based assay. The assay is classed as functional, organism-based. The conditions noted are these: time 6.5 hrs. The gist of the method: as §3

Assay [10] deals with J774.A1. The assay can be described thus: Antiinflammatory activity in mouse J774.A1 cells assessed as decrease in LPS-induced TNF-alpha secretion preincubated for 30 mins followed by LPS stimulation and measured after 24 hrs by ELISA. It counts as functional, cell-based. The gist of the method: (§5)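 J774A.1 cells pretreated 30 min across a concentration range, then challenged with LPS at 0.5 μg/mL for 24 h. Secreted IL-6 or TNF-α measured in the medium by ELISA, and IC50 taken from dose–response. Mean ± SEM of 3 independent experiments.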

Assay [11] has as its system J774.A1. The assay can be described thus: Antiinflammatory activity in mouse J774.A1 cells assessed as decrease in LPS-induced IL-6 secretion preincubated for 30 mins followed by LPS stimulation and measured after 24 hrs by ELISA. The assay is classed as functional, cell-based. The gist of the method: as §5
For assay [12], the system named is Mus musculus. The experiment in a line: Antiinflammatory activity in C57BL/6J mouse model of LPS-induced acute lung injury assessed as reduction in TNF-alpha production in serum at 20 mg/kg, po administered 30 mins prior to LPS treatment and measured after 6 hrs. It counts as functional, organism-based. As to conditions: time 6.5 hrs. An outline of the steps:
as §1

The subject of assay [13] is Mus musculus. The assay can be described thus: Antiinflammatory activity in C57BL/6J mouse model of LPS-induced acute lung injury assessed as reduction in […] infiltration at 20 mg/kg, po administered 30 mins prior to LPS treatment and measured after 6 hrs by F4/80 antibody staining based assay. The assay is classed as functional, organism-based. The conditions noted are these: time 6.5 hrs. The gist of the method:
as §4

In assay [14] the test system is Mus musculus. The assay can be described thus: Antiinflammatory activity in C57BL/6J mouse model of LPS-induced acute lung injury assessed as reduction in pulmonary congestion at 20 mg/kg, po administered 30 mins prior to LPS treatment and measured after 6 hrs by H and E staining based assay. It counts as functional, organism-based. As to conditions: time 6.5 hrs. An outline of the steps:
as §3

Assay [15] has as its system Mus musculus. The experiment in a line: Antiinflammatory activity in C57BL/6J mouse model of LPS-induced acute lung injury assessed as reduction in neutrophil count in BALF at 20 mg/kg, po administered 30 mins prior to LPS treatment and measured after 6 hrs by Wright and Giemsa staining based analysis. It counts as functional, organism-based. The conditions noted are these: time 6.5 hrs. The gist of the method: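 Oral dosing 30 min before intratracheal LPS at 5 mg/kg, with a saline sham group. BALF collected at 6 h and neutrophils counted by Wright-Giemsa staining, given relative to control. Mean ± SEM, n = 8.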

In ChEMBL document CHEMBL5223148, “Design, synthesis, and bioactivity evaluation of novel 1-(4-(benzylsulfonyl)-2-nitrophenyl) derivatives as potential anti-inflammatory agents against LPS-induced acute lung injury” (Bioorg Med Chem Lett, 2023) one finds Activity and IC50 data, which are given here for 1 compound.

Calls of active or inactive are those of the source. The rule behind the calls is not given here.

As usually defined, the IC50 is the concentration that inhibits the measured activity by half. Turning to `CCN1CCN(c2ccc(S(=O)(=O)Cc3cccc(OC)c3)cc2[N+](=O)[O-])CC1`, the outcome in [1], in [3], in assay [4], in assay [6], in [7] and in assay [8] was Active. Besides, the outcome in [9], in assay [10] (time 24.5 hrs), in [12], in assay [13], in [14] and in assay [15] was Active. Moreover, the results for the Activity in assay [2], in assay [5] and in assay [11] (time 24.5 hrs) were 63.29%, 33.13% and “Dose-Dependent Effect”, respectively. The IC50 in assay [10] amounted to 19.6 µM; in [11], 5.66 µM.
